Results: ChEMBL document CHEMBL1150591, “Structure and absolute stereochemistry of hectochlorin, a potent stimulator of actin assembly” (J Nat Prod, 2002)
Calls of active or inactive are those of the source. The rule behind the calls is not given here.

Experiments:
CA46 [1] = assay: Cell cycle arrest in human CA46 cells assessed as accumulation at G2/M phase at 0.2 uM after 24 hrs using propidium iodide labeling by flow cytometry; type: functional
CA46 [2] = assay: Ratio of IC50 for rat kangaroo Ptk2 cells to IC50 for human CA46 cells
PtK2 [3] = assay: Effect on actin cytoskeleton in rat kangaroo PtK2 cells assessed as increase in binucleated cells at 0.3 to 3 uM after 24 hrs by immunofluorescence analysis; type: functional, cell-based; details: Potorous tridactylus
In short: (§1)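 PtK2 cells were treated 24 h at 37 °C, then stained with FITC-anti-β-actin antibody (clone Ac-15) and DAPI. Cells were viewed under a 40× oil objective. FITC-phalloidin staining was also used.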

PtK2 [4] = assay: Effect on actin cytoskeleton in rat kangaroo PtK2 cells assessed as increase in binucleated cells at 1 to 10 uM after 24 hrs by immunofluorescence analysis; type: functional, cell-based; details: Potorous tridactylus; in short: as §1
PtK2 [5] = assay: Effect on actin cytoskeleton in rat kangaroo PtK2 cells assessed as thickening in microfilament at 0.3 uM after 24 hrs by immunofluorescence analysis relative to untreated control; type: functional, cell-based; details: Potorous tridactylus; in short: as §1
PtK2 [6] = assay: Effect on actin cytoskeleton in rat kangaroo PtK2 cells assessed as thickening in microfilament at 1.0 uM after 24 hrs by immunofluorescence analysis relative to untreated control; type: functional, cell-based; details: Potorous tridactylus; in short: as §1
PtK2 [7] = assay: Effect on actin cytoskeleton in rat kangaroo PtK2 cells assessed as hairy appearance at 3 uM after 24 hrs by immunofluorescence analysis; type: functional, cell-based; details: Potorous tridactylus; in short: as §1
PtK2 [8] = assay: Effect on actin cytoskeleton in rat kangaroo PtK2 cells assessed as hairy appearance at 10 uM after 24 hrs by immunofluorescence analysis; type: functional, cell-based; details: Potorous tridactylus; in short: as §1
[9] = Stimulation of rabbit muscle actin polymerization by centrifugation assay; type: tissue-based, Oryctolagus cuniculus, Muscle tissue
In short: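 Purified rabbit muscle actin with drug under nonpolymerizing conditions (no exogenous K+). Polymer was separated by centrifugation and supernatant protein measured. EC50 is the concentration reducing supernatant protein by 50% compared with a drug-free control. Three independent experiments were averaged. Total incubation plus processing time was 2.5 h.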

Oryctolagus cuniculus [10] = species: Oryctolagus cuniculus; assay: Stimulation of rabbit muscle actin polymerization assessed as light scattering at 10 to 50 uM by fluorimetry; details: Muscle tissue
In short: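 90° light scattering at 400 nm, 22 °C. Background read for 3 min, then drug in DMSO added, mixed, and followed about 15 min. PIB (2.5 M KCl, 100 mM MgCl2, 50 mM ATP) used as reference inducer.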

Oryctolagus cuniculus [11] = species: Oryctolagus cuniculus; assay: Stimulation of rabbit muscle actin polymerization by electron microscopy; details: Muscle tissue
In short: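 Samples of purified rabbit muscle actin with drug were examined by electron microscopy for filaments, in parallel with K+-induced controls. Low-speed centrifugation (20000g, 30 min, 22 °C) was used to test for bundled polymer.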

[12] = Displacement of FITC-phalloidin from rabbit muscle actin polymer after 1 hr by fluorescence analysis; type: tissue-based, Oryctolagus cuniculus, Muscle tissue
In short: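 Rabbit muscle actin and FITC-phalloidin were incubated 1 h at 22 °C in monomer buffer with 2 µL PIB per 100 µL. Drugs in DMSO were added for another 1 h at 22 °C, then the mixture was centrifuged and supernatant fluorescence read. EC50 is the concentration giving 50% of the maximal phalloidin-induced increase.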

Oryctolagus cuniculus [13] = species: Oryctolagus cuniculus; assay: Displacement of FITC-phalloidin from rabbit muscle actin polymer pretreated prior to FITC-phalloidin addition by fluorescence analysis; details: Muscle tissue
[14] = Antiproliferative activity against human NCI60 cells; type: functional
CA46 [15] = assay: Antiproliferative activity against human CA46 cells after 24 hrs; type: functional, cell-based; details: CA46, 24 h
In short: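 CA46 Burkitt lymphoma cells are a suspension line. They were grown 24 h at 37 °C with drug, and cell number was the read-out. IC50 is the concentration giving 50% growth inhibition.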

[16] = Antiproliferative activity against rat kangaroo PtK2 cells after 48 hrs; type: cell-based; details: Potorous tridactylus, PtK2, 48 h
In short: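 PtK2 kidney cells (Potorous tridactylis) are an attached line. They were exposed to drug for 48 h, and cell protein was the read-out of growth. IC50 was taken from the concentration response.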

Candida albicans [17] = assay: Antimicrobial activity against Candida albicans ATCC 14053 at 100 ug/disk by standard paper sensitivity disk-agar plate method; type: functional; details: read-out: IZ
In short: (§2)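 Agar disk diffusion with paper disks 6 mm in diameter, dose per disk as in line.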

Candida albicans [18] = assay: Antimicrobial activity against Candida albicans ATCC 14053 at 10 ug/disk by standard paper sensitivity disk-agar plate method; type: functional; details: read-out: IZ; in short: as §2
Pseudomonas aeruginosa = assay: Antimicrobial activity against Pseudomonas aeruginosa ATCC 10145 by standard paper sensitivity disk-agar plate method; type: functional, organism-based
In short: (§3)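 Paper disks of 6 mm diameter placed on seeded agar plates; activity assessed by standard disk-agar sensitivity method.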

Escherichia coli = assay: Antimicrobial activity against Escherichia coli ATCC 1775 by standard paper sensitivity disk-agar plate method; type: functional, organism-based; in short: as §3
[19] = test system: Salmonella enterica subsp. enterica; assay: Antimicrobial activity against Salmonella choleraesuis subsp. choleraesuis ATCC 14028 by standard paper sensitivity disk-agar plate method; type: functional, organism-based; in short: as §3
Bacillus subtilis = assay: Antimicrobial activity against Bacillus subtilis ATCC 6051 by standard paper sensitivity disk-agar plate method; type: functional, organism-based
In short: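 Paper disk on agar, disk diameter 6 mm.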

Staphylococcus aureus = assay: Antimicrobial activity against Staphylococcus aureus ATCC 12600 by standard paper sensitivity disk-agar plate method; type: functional, organism-based; in short: as §3
PtK2 [20] = assay: Effect on actin cytoskeleton in rat kangaroo PtK2 cells assessed as reorganization and hypernucleation of actin assembly at 0.03 uM after 24 hrs by immunofluorescence analysis; type: functional, cell-based; details: Potorous tridactylus; in short: as §1
PtK2 [21] = assay: Effect on actin cytoskeleton in rat kangaroo PtK2 cells assessed as retracted cytoplasm and spiky appearance at 3 uM after 24 hrs by immunofluorescence analysis; type: functional, cell-based; details: Potorous tridactylus; in short: as §1
CA46 [22] = assay: Cell cycle arrest in human CA46 cells assessed as accumulation at G2/M phase at 1.0 uM after 24 hrs using propidium iodide labeling by flow cytometry; type: functional
In short: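 CA46 human Burkitt lymphoma cells were treated with the drug for 24 h. Cellular DNA content was then labelled with propidium iodide and measured by flow cytometry. The read-out was the percentage of cells in G2/M phase, compared against an untreated control.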

Q: For CC(=O)O[C@@H]1c2nc(cs2)C(=O)O[C@@H](CCCC(C)(Cl)Cl)[C@H](C)C(=O)O[C@@H](C(C)(C)O)c2nc(cs2)C(=O)OC1(C)C [HECTOCHLORIN], which Activity (CA46 [1]) is on record?
A: 37%

Q: What about the “Ratio IC50” value (CA46 [2]) of the same compound?
A: 10

Q: What about the Activity (PtK2 [3]) of the same compound?
A: Active

Q: What about the Activity (PtK2 [4]) of the same compound?
A: Active

Q: And the Activity (PtK2 [5])?
A: Active

Q: What about the Activity (PtK2 [6]) of the same compound?
A: Active

Q: What about the Activity (PtK2 [7]) of the same compound?
A: Active

Q: And the Activity (PtK2 [8])?
A: Active

Q: What about the EC50 [9] of the same compound?
A: 20000 nM

Q: And the Activity (Oryctolagus cuniculus [10])?
A: Active

Q: What about the Activity (Oryctolagus cuniculus [11]) of the same compound?
A: inactive

Q: What about the EC50 [12] of the same compound?
A: > 60000 nM

Q: What about the Activity (Oryctolagus cuniculus [13]) of the same compound?
A: inactive

Q: What about the GI50 [14] of the same compound?
A: 5100 nM

Q: And the IC50 (CA46 [15])?
A: 20 nM

Q: And the IC50 [16]?
A: 300 nM

Q: What about the zone of inhibition at 100 µg/disc (Candida albicans [17]) of the same compound?
A: 16 mm

Q: What about the zone of inhibition at 10 µg/disc (Candida albicans [18]) of the same compound?
A: 11 mm

Q: What about the Activity (Pseudomonas aeruginosa) of the same compound?
A: inactive

Q: What about the Activity (Escherichia coli) of the same compound?
A: inactive

Q: And the Activity [19]?
A: inactive

Q: And the Activity (Bacillus subtilis)?
A: inactive

Q: What about the Activity (Staphylococcus aureus) of the same compound?
A: inactive

Q: For C/C1=C\[C@H](C)C[C@H](C)OC(=O)C[C@H](c2ccc(O)cc2)NC(=O)[C@@H](Cc2c(Br)[nH]c3ccccc23)N(C)C(=O)[C@H](C)NC(=O)[C@@H](C)C1 [JASPAMIDE], which Activity (PtK2 [3]) is on record?
A: Active

Q: What about the Activity (PtK2 [4]) of the same compound?
A: Active

Q: And the Activity (PtK2 [20])?
A: Active

Q: And the Activity (PtK2 [21])?
A: Active

Q: What about the Activity (Oryctolagus cuniculus [10]) of the same compound?
A: Active

Q: And the EC50 [12]?
A: 6500 nM

Q: What about the IC50 (CA46 [15]) of the same compound?
A: 30 nM

Q: What about the IC50 [16] of the same compound?
A: 300 nM

Q: For CC(C)[C@@H]1NC(=O)CNC(=O)[C@@H]2CSC(=N2)[C@H](C(C)(C)O)OC(=O)C(C)(C)[C@H](CCCC(C)(Cl)Cl)OC(=O)c2csc1n2 [LYNGBYABELLIN B], which Activity (CA46 [22]) is on record?
A: 28%

Q: What about the Activity (PtK2 [3]) of the same compound?
A: Active

Q: And the Activity (PtK2 [4])?
A: Active

Q: What about the Activity (PtK2 [5]) of the same compound?
A: Active

Q: What about the Activity (PtK2 [6]) of the same compound?
A: Active

Q: And the Activity (PtK2 [7])?
A: Active

Q: And the Activity (PtK2 [8])?
A: Active

Q: And the EC50 [9]?
A: > 50000 nM

Q: And the IC50 (CA46 [15])?
A: 100 nM

Q: And the IC50 [16]?
A: 1000 nM
